Bioassay records (PubChem BioAssay)
ABHD4 inh: ABHD4 inhibitors, primary screen, biochemical, fluorescence polarization, mouse. (Lyso)-N-acylphosphatidylethanolamine lipase (Mus musculus), Q8VD66. purified mABHD4, FP-Rh probe fluorescence polarization. inhibition, % at 8.92 µM. hit rate 0.54% among 370,000. AID 720543, 2013;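 active = inhibition exceeding the mean over every tested compound plus 3 SD, cut at about 30% in these data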;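 also: 0% = plate median of compound wells and 100% = S159A mutant with DMSO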
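Assay system: Wild-type mouse ABHD4 protein | Medium: HEPES pH 7.0 buffer, 150 mM NaCl, 0.01% Pluronic F-127 | Incubation: Enzyme–compound pre-incubation 45 min, then probe 60 min, both 25 °C | Technique: Fluorescence polarization with parallel and perpendicular emission, 525/598 nm | Evaluation: % inhibition of FP-Rh probe binding versus controls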
PRMT1 FP inh: PRMT1 methyltransferase inhibitors, primary screen, biochemical, fluorescence polarization. Protein arginine N-methyltransferase 1 (Homo sapiens), Q99873. recombinant PRMT1, activity-based probe fluorescence polarization. inhibition, % at 2.79 µM. hit rate 1.3% among 370,000;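 active = inhibition above about 21% made by adding two undisclosed values, limit read from the data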
Target sequence (Q99873 whole entry, looked up): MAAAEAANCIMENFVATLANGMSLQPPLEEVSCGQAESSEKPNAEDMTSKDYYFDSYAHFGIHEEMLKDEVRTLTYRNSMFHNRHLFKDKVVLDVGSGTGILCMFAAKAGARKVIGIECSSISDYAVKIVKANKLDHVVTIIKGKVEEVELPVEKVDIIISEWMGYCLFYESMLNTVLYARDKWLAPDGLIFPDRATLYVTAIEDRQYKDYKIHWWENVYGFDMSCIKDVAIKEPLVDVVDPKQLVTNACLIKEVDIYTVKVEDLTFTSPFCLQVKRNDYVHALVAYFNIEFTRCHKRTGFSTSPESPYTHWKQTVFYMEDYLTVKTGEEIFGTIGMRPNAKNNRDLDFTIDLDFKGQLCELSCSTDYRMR
HTRA1 inh: HTRA1 serine protease inhibitors, primary screen, biochemical, fluorescence polarization, HTS | recombinant HTRA1, FP-rhodamine activity-based probe | inhibition, % at 5.96 µM | hit rate 0.5% among 340,000 | AID 504803, 2011; in the data active = inhibition above about 36%;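 also: 0% = enzyme with DMSO and 100% = wells lacking enzyme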
TCR CD3 inh: inhibitors of human TCR-CD3 interaction, primary screen, biochemical, fluorescence, TAMRA-labeled TCR probe. inhibition, % at 9.4 µM. hit rate 0.37% among 360,000;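 also: recombinant mutant TCR 2C K166C tagged with TAMRA read by polarization; 0% = receptor in buffer alone and 100% = receptor with positive control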
SIAE primary: human SIAE inhibitors, primary screen, biochemical, fluorescence polarization, FP-Rh probe, 1536-well HTS. SIAE FP-Rh probe binding. inhibition, % at 9.66 µM. Sialate O-acetylesterase (Homo sapiens), Q9HAT2. hit rate 0.69% among 370,000. AID 1053197, 2014;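 active = inhibition above a cutoff: mean of compounds within the control limits plus 3 SD of those, cut at about 17% in these data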;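 also: 0% = plate median of compound wells and 100% = probe without SIAE protein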
PAD4 inh: human PAD4 inhibitors, primary screen, biochemical, fluorescence polarization, 1536-well format; hit rate 0.41% among 330,000; recombinant PAD4, RCA probe fluorescence polarization; inhibition, % at 6.36 µM; Protein-arginine deiminase type-4 (Homo sapiens), Q9UM07;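 active = percent inhibition above a cutoff equal to the mean of all tested compounds plus 3 SD, cut at about 15% in these data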;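 also: 0% = PAD4 with RCA probe and DMSO and 100% = probe without PAD4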
BSA TAMRA ctr: compounds interfering with TAMRA-BSA probe, counter-screen for TCR-CD3 interaction inhibitor project, biochemical, fluorescence, TAMRA-labeled BSA; shares compounds with TCR CD3 inh; hit rate 10% among 1,200; TAMRA-labeled BSA probe fluorescence counterscreen; inhibition, % at 9.4 µM; in the data active = inhibition above about 23%;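 also: 0% = buffer low control and 100% = reference high control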
TCR-CD3 inh conf: TCR-CD3 interaction inhibitors, retest, confirmation, biochemical, fluorescence, TAMRA-labeled TCR probe; TAMRA-labeled TCR probe fluorescence binding assay; hit rate 48% among 1,200; AID 652036, 2013; shares compounds with TCR CD3 inh; inhibition, % at 9.4 µM
* = called active by the depositor. Shown are actives, neighbours in structure and some others; about 2.9% of the full set was active somewhere. Rule as the data show it, unless noted: active = inhibition above about 19%; inactive = the rest.

What do the screens show for `C[C@H](CO)N1C[C@H](C)[C@@H](CN(C)S(=O)(=O)c2ccc(F)cc2)Oc2ccc(NC(=O)Nc3ccc(C(F)(F)F)cc3)cc2C1=O`?
ABHD4 inh: -102; PRMT1 FP inh: -1; HTRA1 inh: -142; TCR CD3 inh: 22*; SIAE primary: -236; PAD4 inh: -3; BSA TAMRA ctr: 14; TCR-CD3 inh conf: 42*

How did OCCN1CCN(c2cnc(-c3ccsc3)cn2)CC1 do in these assays?
ABHD4 inh: 4; PRMT1 FP inh: 2; TCR CD3 inh: 38*; SIAE primary: 9; BSA TAMRA ctr: 6; TCR-CD3 inh conf: 2

Results for O=c1[nH]c(=S)[nH]c2c1C(c1ccc(Br)cc1)c1c([nH]c(=S)[nH]c1=O)O2 ?
ABHD4 inh: -32; PRMT1 FP inh: 45*; HTRA1 inh: -44; TCR CD3 inh: 22*; SIAE primary: -145; PAD4 inh: -23; BSA TAMRA ctr: -7; TCR-CD3 inh conf: 18

How did NC(=O)[C@H]1CC2(CC(c3cccc(NC(=O)COc4ccc(Cl)cc4)c3)=NO2)CN1C(=O)CC(c1ccccc1)c1ccccc1 (stereo not given in full) do in these assays?
ABHD4 inh: -85; PRMT1 FP inh: 2; HTRA1 inh: -101; TCR CD3 inh: 54*; SIAE primary: -73; PAD4 inh: -4; BSA TAMRA ctr: 12; TCR-CD3 inh conf: 30*

How did CCOC(=O)N1CCN(C(=O)CNS(=O)(=O)c2cccs2)CC1 do in these assays?
ABHD4 inh: 3; PRMT1 FP inh: 1; HTRA1 inh: -4; TCR CD3 inh: 4; SIAE primary: 2; PAD4 inh: -7

Results for O=C(c1ccccc1Cl)N1CCC(Oc2cccnc2)CC1 ?
ABHD4 inh: 2; PRMT1 FP inh: 1; SIAE primary: 1

Results for Cc1cc(C(=O)N/N=C/c2cc(Br)cc([N+](=O)[O-])c2O)c2ccccc2n1 ?
ABHD4 inh: 44*; PRMT1 FP inh: 6; HTRA1 inh: 11; TCR CD3 inh: 41*; SIAE primary: 14; PAD4 inh: 1; BSA TAMRA ctr: -10; TCR-CD3 inh conf: 43*

What do the screens show for `O=C(CC1SC(=O)NC1=O)Oc1ccc(/C=N/NC(=O)c2ccccc2O)cc1` (stereo not given)?
ABHD4 inh: 6; PRMT1 FP inh: 5; HTRA1 inh: 10; TCR CD3 inh: 32*; SIAE primary: 9; PAD4 inh: 4; BSA TAMRA ctr: -15; TCR-CD3 inh conf: 11

What do the screens show for `CCOc1ccc(C(=O)NCC2CCCO2)cc1` (stereo not given)?
ABHD4 inh: 4; PRMT1 FP inh: -4; HTRA1 inh: 2; TCR CD3 inh: 1; SIAE primary: 0; PAD4 inh: -3

Results for O=C(NNC(=O)c1ccccc1OCc1ccc(F)cc1)c1ccccc1O ?
ABHD4 inh: 5; PRMT1 FP inh: 0; HTRA1 inh: 25; TCR CD3 inh: 25*; SIAE primary: 4; BSA TAMRA ctr: -18; TCR-CD3 inh conf: 23*

How did O=C(NC1CCCCN(Cc2cccc(Cl)c2)C1=O)c1ccc(F)c(F)c1 (stereo not given) do in these assays?
ABHD4 inh: 0; PRMT1 FP inh: 3; SIAE primary: -2

Results for CC(=O)N(Cc1ccccc1)c1nccs1 ?
ABHD4 inh: 8; PRMT1 FP inh: -2; TCR CD3 inh: 9; SIAE primary: -7

How did COC(=O)c1ccc(S(=O)(=O)N2CCC(NC(=O)CCc3ccccc3)CC2)cc1 do in these assays?
ABHD4 inh: 0; PRMT1 FP inh: 2; SIAE primary: -7

How did O=C(CNC(=O)c1cccc(Br)c1)N/N=C/c1cc(Br)cc(Br)c1O do in these assays?
ABHD4 inh: 7; PRMT1 FP inh: 0; HTRA1 inh: 17; TCR CD3 inh: 48*; SIAE primary: 8; PAD4 inh: -1; BSA TAMRA ctr: -13; TCR-CD3 inh conf: 36*

How did O=S1(=O)c2c(cccc2N2CC[C@H](O)C2)O[C@H]2CCN1C2 do in these assays?
ABHD4 inh: 7; PRMT1 FP inh: 6; SIAE primary: -1

Results for COc1cccc(S(=O)(=O)NCc2ccc(C(=O)Nc3ccc(Cl)c(Cl)c3)cc2)c1 ?
ABHD4 inh: -17; PRMT1 FP inh: 0; HTRA1 inh: -38; TCR CD3 inh: 35*; SIAE primary: -10; PAD4 inh: -5; BSA TAMRA ctr: -1; TCR-CD3 inh conf: 6

Results for Cc1cc(C)cc(Nc2ccc(C(=O)O)cc2N)c1 ?
ABHD4 inh: 12; PRMT1 FP inh: 3; HTRA1 inh: 23; TCR CD3 inh: 15; SIAE primary: 5; PAD4 inh: -2

Results for COc1ccc(C(=O)NNC(=S)NC(=O)/C=C/c2cccs2)cc1 ?
ABHD4 inh: 2; PRMT1 FP inh: -2; HTRA1 inh: -1; TCR CD3 inh: 25*; SIAE primary: -5; PAD4 inh: -1; BSA TAMRA ctr: -1; TCR-CD3 inh conf: 12

What do the screens show for `CCN(C(=O)[C@@H](C)[C@@H](O)c1ccc(Cl)cc1)c1ccccc1`?
ABHD4 inh: -5; PRMT1 FP inh: -5; SIAE primary: 0

What do the screens show for `NNC(=O)c1nc[nH]c1C(=O)Nc1ccccn1`?
ABHD4 inh: -3; PRMT1 FP inh: -3; HTRA1 inh: 5; TCR CD3 inh: 38*; SIAE primary: -3; PAD4 inh: 1; BSA TAMRA ctr: 2; TCR-CD3 inh conf: 25*

What do the screens show for `C/C=C/c1ccccc1OCCCN1CCC(C(O)(c2ccccc2)c2ccccc2)CC1`?
ABHD4 inh: 8; PRMT1 FP inh: -9; SIAE primary: -12

Results for COCCN1Cc2cc(C(=O)OC)c3c(c2C1=O)c1cc(F)ccc1n3C(=O)c1ccccc1 ?
ABHD4 inh: -4; PRMT1 FP inh: 0; TCR CD3 inh: 5; SIAE primary: 0

What do the screens show for `Cc1ccc(S(=O)(=O)N2CCC(C(=O)NNC(=O)c3ccccc3O)CC2)cc1`?
ABHD4 inh: 6; PRMT1 FP inh: 0; HTRA1 inh: 20; TCR CD3 inh: 52*; SIAE primary: -2; PAD4 inh: 2; BSA TAMRA ctr: -5; TCR-CD3 inh conf: 36*
